Values after ≈ are worked out from the molar mass of the structure shown.
Columns and labels:
[1] = tested on: Escherichia coli; experiment: Effect on 16S rRNA accumulation in Escherichia coli at 25 ug/ml; assay type: functional
Method in brief: (§1)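 E. coli grown in TSB across a range of hygromycin B concentrations, plus an untreated control. Total RNA was extracted from 1 ml of cells. Samples (5 µl at 200 ng/µl) were run on an Agilent Bioanalyzer RNA 6000 chip under total-RNA conditions, and RNA species were read from fluorescence electropherograms.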

[2] = tested on: Escherichia coli; experiment: Inhibition of viable cells in Escherichia coli at 20 ug/ml; assay type: functional
Method in brief: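 E. coli grown at 37°C in TSB with or without drug. Viable cells were counted as colonies after serial dilution. Results are given as percent decrease versus untreated control; means of two determinations.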

[3] = tested on: Escherichia coli; experiment: Effect on 16S rRNA accumulation in Escherichia coli at 100 ug/ml; assay type: functional; method in brief: as §1
[4] = tested on: Escherichia coli; experiment: Decrease in 23S RNA accumulation in Escherichia coli at 25 ug/ml; assay type: functional; design: scale not given: the % may be the effect or the level left; method in brief: as §1
[5] = tested on: Escherichia coli; experiment: Antimicrobial activity against Escherichia coli; assay type: functional
Method in brief: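 Broth dilution MIC; E. coli grown at 37°C in tryptic soy broth (TSB) with and without hygromycin B.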

[6] = tested on: Escherichia coli; experiment: Reduction of growth rate in Escherichia coli at 25 ug/ml; assay type: functional; design: scale not given: the % may be the effect or the level left
[7] = tested on: Escherichia coli; experiment: Inhibition of protein synthesis in Escherichia coli measured as incorporation of [35S]methionine; assay type: functional, organism-based
Method in brief: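 E. coli in TSB at 37°C, with or without drug, received [35S]methionine (1 µCi/ml). Samples (0.4 ml) were taken every 5 min for 15 min, precipitated with 20% TCA, collected on glass-fibre filters, washed with 10% TCA, and scintillation-counted. IC50 derived from the concentration series; means of two.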

[8] = tested on: Escherichia coli; experiment: Effect on small RNA accumulation in Escherichia coli at 75 ug/ml; assay type: functional; method in brief: as §1
[9] = tested on: Escherichia coli; experiment: Increase in 16S precursor accumulation in Escherichia coli at 75 ug/ml; assay type: functional; method in brief: as §1
[10] = tested on: Escherichia coli; experiment: Increase in 16S precursor accumulation in Escherichia coli at 25 ug/ml; assay type: functional; method in brief: as §1
[11] = tested on: Escherichia coli; experiment: Decrease in 23S RNA accumulation in Escherichia coli at 50 ug/ml; assay type: functional; design: scale not given: the % may be the effect or the level left; method in brief: as §1
[12] = tested on: Escherichia coli; experiment: Effect on 16S rRNA accumulation in Escherichia coli at 50 ug/ml; assay type: functional; method in brief: as §1
[13] = tested on: Escherichia coli; experiment: Effect on small RNA accumulation in Escherichia coli at 50 ug/ml; assay type: functional; method in brief: as §1
[14] = tested on: Escherichia coli; experiment: Effect on small RNA accumulation in Escherichia coli at 25 ug/ml; assay type: functional; method in brief: as §1
[15] = Inhibition of 30S ribosomal-subunit assembly in Escherichia coli
Method in brief: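 E. coli in TSB at 37°C were labelled with [3H]uridine (1 µCi/ml, 1 µg/ml) for two doublings, with or without drug. Label was chased with uridine at 50 µg/ml final for 15 min. The 30S share of total gradient cpm was compared with control; IC50 derived; means of two.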

[16] = tested on: Escherichia coli; experiment: Increase in 16S precursor accumulation in Escherichia coli at 100 ug/ml; assay type: functional; method in brief: as §1
[17] = tested on: Escherichia coli; experiment: Decrease in 23S RNA accumulation in Escherichia coli at 75 ug/ml; assay type: functional; design: scale not given: the % may be the effect or the level left; method in brief: as §1
[18] = tested on: Escherichia coli; experiment: Increase in 16S precursor accumulation in Escherichia coli at 50 ug/ml; assay type: functional; method in brief: as §1
[19] = tested on: Escherichia coli; experiment: Effect on small RNA accumulation in Escherichia coli at 100 ug/ml; assay type: functional; method in brief: as §1
[20] = tested on: Escherichia coli; experiment: Effect on 16S rRNA accumulation in Escherichia coli at 75 ug/ml; assay type: functional; method in brief: as §1
[21] = tested on: Escherichia coli; experiment: Decrease in 23S RNA accumulation in Escherichia coli at 100 ug/ml; assay type: functional; design: scale not given: the % may be the effect or the level left; method in brief: as §1

Compound: CN[C@H]1C[C@@H](N)[C@H](O)[C@@H](O[C@@H]2O[C@H](CO)[C@H](O)[C@H]3O[C@@]4(O[C@H]23)O[C@H]([C@H](N)CO)[C@H](O)[C@H](O)[C@H]4O)[C@@H]1O
- Activity [1]: 10.4%
- inhibition at 20 µg/mL [2]: 50%
- Activity [3]: 4.8%
- Activity [4]: 13.5%
- MIC [5]: 150 µg/mL (≈ 284 µM)
- Activity [6]: 50%
- IC50 [7]: 16 µg/mL (≈ 30.3 µM)
- Activity [8]: 64.5%
- Activity [9]: 1.1%
- Activity [10]: 0.5%
- Activity [11]: 12.5%
- Activity [12]: 10.4%
- Activity [13]: 62.8%
- Activity [14]: 59%
- IC50 [15]: 65 µg/mL (≈ 123 µM)
- Activity [16]: 1.2%
- Activity [17]: 12.7%
- Activity [18]: 0.75%
- Activity [19]: 68.8%
- Activity [20]: 7.3%
- Activity [21]: 10%
